Results reported in ChEMBL document CHEMBL4673258, “Discovery of IPN60090, a Clinical Stage Selective Glutaminase-1 (GLS-1) Inhibitor with Excellent Pharmacokinetic and Physicochemical Properties” (J Med Chem, 2020).

How the values were obtained:
[1] = Half life in Sprague-Dawley rat at 0.3 mg/kg, iv by LC-MS/MS analysis; assay type: ADME, organism-based; conditions: in vivo
Procedure, shortened: (§1)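 Bis-hydrochloride salt given to male Sprague-Dawley rats (200–300 g) or male beagle dogs (7–10 kg), fasted overnight and fed 4 h postdose. IV dose 0.3 mg/kg (rat dorsal foot vein, dog cephalic vein) or PO gavage 3 mg/kg.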

[2] = Cmax in Beagle dog at 3 mg/kg, po administered via gavage by LC-MS/MS analysis; assay type: ADME, organism-based, Canis lupus familiaris; set-up: route oral, dose 3 mg/kg; conditions: in vivo
Procedure, shortened: (§2)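 Male beagle dogs (7–10 kg), fasted overnight and fed 4 h postdose, received the bis-hydrochloride salt at 3 mpk by oral gavage. Plasma concentrations by LC-MS/MS; Cmax and AUClast from the oral dose.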

[3] = Oral bioavailability in Sprague-Dawley rat at 2 mg/kg administered via gavage by LC-MS/MS analysis; assay type: ADME, organism-based; conditions: in vivo
[4] = Half life in Beagle dog at 0.3 mg/kg, iv by LC-MS/MS analysis; assay type: ADME, organism-based, Canis lupus familiaris; conditions: in vivo; for t1/2: 0.3 mg/kg; procedure, shortened: as §1
[5] = Volume of distribution at steady state in Sprague-Dawley rat at 0.3 mg/kg, iv by LC-MS/MS analysis; assay type: ADME, organism-based; conditions: in vivo; procedure, shortened: as §1
[6] = Oral bioavailability in Beagle dog at 3 mg/kg administered via gavage by LC-MS/MS analysis; assay type: ADME, organism-based, Canis lupus familiaris; conditions: in vivo; procedure, shortened: as §1
[7] = AUClast in Beagle dog at 3 mg/kg, po administered via gavage by LC-MS/MS analysis; assay type: ADME, organism-based, Canis lupus familiaris; set-up: time 0 - last, route oral, dose 3 mg/kg; conditions: in vivo; procedure, shortened: as §2
[8] = Cmax in Sprague-Dawley rat at 2 mg/kg, po administered via gavage by LC-MS/MS analysis; assay type: ADME, organism-based; set-up: route oral, dose 2 mg/kg; conditions: in vivo
[9] = Volume of distribution at steady state in Beagle dog at 0.3 mg/kg, iv by LC-MS/MS analysis; assay type: ADME, organism-based, Canis lupus familiaris; conditions: in vivo; for Vdss: 0.3 mg/kg; procedure, shortened: as §1
[10] = AUClast in Sprague-Dawley rat at 2 mg/kg, po administered via gavage by LC-MS/MS analysis; assay type: ADME, organism-based; set-up: route oral, time 0 - last, dose 2 mg/kg; conditions: in vivo
[11] = Cmax in cynomolgus monkey at 3 mg/kg, po administered via gavage by LC-MS/MS analysis; assay type: ADME, organism-based, Macaca fascicularis; set-up: route oral, dose 3 mg/kg; conditions: in vivo
Procedure, shortened: (§3)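 Male cynomolgus monkeys (3–5 kg), fasted overnight and fed 4 h postdose, dosed with the bis-hydrochloride salt at 3 mpk by nasal gavage. Blood from saphenous or cephalic vein into K2EDTA at predose and 0.083–24 h (0.083, 0.25, 0.5, 1, 2, 4, 8, 24 h). Plasma quantified by LC-MS/MS; Cmax and AUClast from the oral dose.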

[12] = Free plasma concentration in NSG mouse xenografted with human H460 cells at 250 mg/kg, po administered as single dose via gavage measured after 24 hrs by LC-MS analysis; assay type: ADME, organism-based; conditions: in vivo
[13] = Clearance in Beagle dog at 0.3 mg/kg, iv by LC-MS/MS analysis; assay type: ADME, organism-based, Canis lupus familiaris; conditions: in vivo
Procedure, shortened: (§4)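 Bis-hydrochloride salt dosed 0.3 mg/kg IV and 3 mg/kg PO (mouse: 3 mg/kg IV, 10 mg/kg PO); female CD-1 mice, male beagle dogs, male cynomolgus monkeys; monkeys and dogs fasted overnight and fed 4 h postdose. IV via tail (mouse) or cephalic vein; PO by oral (mouse) or nasal (monkey) gavage. K2EDTA plasma sampled predose to 24 h; LC-MS/MS. CL, Vdss, t1/2 from IV; F% from oral dose.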

[14] = Cmax in Sprague-Dawley rat at 3 mg/kg, po administered via gavage by LC-MS/MS analysis; assay type: ADME, organism-based; set-up: route oral, dose 3 mg/kg; conditions: in vivo
Procedure, shortened: (§5)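 Male Sprague-Dawley rats (200–300 g), fasted overnight and fed 4 h postdose, given the bis-hydrochloride salt at 3 mpk by oral gavage. Tail-vein blood into K2EDTA taken predose and at 0.083–24 h (0.083, 0.25, 0.5, 1, 2, 4, 8, 24 h). Plasma analysed by LC-MS/MS; Cmax and AUClast derived from the oral dose.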

[15] = Oral bioavailability in cynomolgus monkey at 3 mg/kg administered via gavage by LC-MS/MS analysis; assay type: ADME, organism-based, Macaca fascicularis; conditions: in vivo; procedure, shortened: as §4
[16] = AUClast in Sprague-Dawley rat at 3 mg/kg, po administered via gavage by LC-MS/MS analysis; assay type: ADME, organism-based; set-up: route oral, time 0 - last, dose 3 mg/kg; conditions: in vivo; procedure, shortened: as §5
[17] = Free plasma concentration in NSG mouse xenografted with human H460 cells at 250 mg/kg, po administered as single dose via gavage measured after 8 hrs by LC-MS analysis; assay type: ADME, organism-based; conditions: in vivo
[18] = Free plasma concentration in NSG mouse xenografted with human H460 cells at 10 mg/kg, po administered as single dose via gavage measured after 8 hrs by LC-MS analysis; assay type: ADME, organism-based; conditions: in vivo
[19] = Volume of distribution at steady state in CD-1 mouse at 3 mg/kg, iv by LC-MS/MS analysis; assay type: ADME, organism-based; conditions: in vivo, read-out: Vdss; procedure, shortened: as §4
[20] = AUClast in cynomolgus monkey at 3 mg/kg, po administered via gavage by LC-MS/MS analysis; assay type: ADME, organism-based, Macaca fascicularis; set-up: route oral, time 0 - last, dose 3 mg/kg; conditions: in vivo; procedure, shortened: as §3
[21] = Oral bioavailability in Sprague-Dawley rat at 3 mg/kg administered via gavage by LC-MS/MS analysis; assay type: ADME, organism-based; conditions: in vivo; procedure, shortened: as §1
[22] = Half life in cynomolgus monkey at 0.3 mg/kg, iv by LC-MS/MS analysis; assay type: ADME, organism-based, Macaca fascicularis; conditions: in vivo; procedure, shortened: as §4
[23] = Free plasma concentration in NSG mouse xenografted with human H460 cells at 10 mg/kg, po administered as single dose via gavage measured after 24 hrs by LC-MS analysis; assay type: ADME, organism-based; conditions: in vivo
[24] = Half life in CD-1 mouse at 3 mg/kg, iv by LC-MS/MS analysis; assay type: ADME, organism-based; conditions: in vivo; procedure, shortened: as §4
[25] = Cmax in CD-1 mouse at 10 mg/kg, po administered via gavage by LC-MS/MS analysis; assay type: ADME, organism-based; set-up: route oral, dose 10 mg/kg; conditions: in vivo
Procedure, shortened: (§6)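 Female CD-1 mice (20–30 g), food and water ad libitum, given the bis-hydrochloride salt at 10 mpk by oral gavage. Plasma quantified by LC-MS/MS; Cmax and AUClast from the oral dose.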

[26] = Free plasma concentration in NSG mouse xenografted with human H460 cells at 50 mg/kg, po administered as single dose via gavage measured after 8 hrs by LC-MS analysis; assay type: ADME, organism-based; conditions: in vivo
Procedure, shortened: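 Female NSG mice, 6–10 weeks old, bearing H460 tumours (5×10^5 cells with matrigel 1:1) of 300–400 mm³. Given a single oral gavage dose of bis-hydrochloride salt in 0.5% methylcellulose. Six animals per group. Free plasma concentration taken at 8 or 24 h, given as mean with standard deviation.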

[27] = Clearance in cynomolgus monkey at 0.3 mg/kg, iv by LC-MS/MS analysis; assay type: ADME, organism-based, Macaca fascicularis; conditions: in vivo; procedure, shortened: as §4
[28] = AUClast in CD-1 mouse at 10 mg/kg, po administered via gavage by LC-MS/MS analysis; assay type: ADME, organism-based; set-up: time 0 - last, route oral, dose 10 mg/kg; conditions: in vivo; procedure, shortened: as §6
[29] = Volume of distribution at steady state in cynomolgus monkey at 0.3 mg/kg, iv by LC-MS/MS analysis; assay type: ADME, organism-based, Macaca fascicularis; conditions: in vivo, read-out: Vdss; procedure, shortened: as §4
[30] = Oral bioavailability in CD-1 mouse at 10 mg/kg administered via gavage by LC-MS/MS analysis; assay type: ADME, organism-based; conditions: in vivo; procedure, shortened: as §4
[31] = rat, microsomes, 0.75 h, 1 µM
[32] = human, microsomes, 0.75 h, 1 µM
[33] = Intrinsic clearance in monkey liver microsomes assessed per kg protein at 1 uM measured up to 45 mins in presence of NADPH by LC-MS/MS analysis; assay type: ADME, Macaca mulatta, Microsome; conditions: rhesus monkey, 0.75 h
[34] = Permeability across apical to basolateral side in human Caco-2 cells at 10 uM measured after 90 mins by LC-MS/MS analysis; assay type: ADME, cell-based
Procedure, shortened: (§7)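 Caco-2 monolayers grown 21–28 days on polycarbonate filter inserts, with TEER and Lucifer Yellow checked before and after. Compound at 10 μM in HBSS with 25 mM HEPES, pH 7.4. Run A→B and B→A at 37 °C for 90 min. Receiver and donor samples quantified by LC-MS/MS.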

[35] = Intrinsic clearance in mouse hepatocytes […] at 2 uM measured after 15 to 120 mins by LC-MS analysis; assay type: ADME, cell-based, Hepatocyte; conditions: time 15-120 min
[36] = Permeability across basolateral to apical side in human Caco-2 cells at 10 uM measured after 90 mins by LC-MS/MS analysis; assay type: ADME, cell-based; procedure, shortened: as §7
[37] = Intrinsic clearance in dog hepatocytes […] at 2 uM measured after 15 to 120 mins by LC-MS analysis; assay type: ADME, cell-based, Canis lupus familiaris, Hepatocyte; conditions: time 15-120 min
Procedure, shortened: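 Hepatocytes at 2×10^6 viable cells/mL, mixed with an equal volume of 2 μM compound in KHB buffer. Incubated at 37 °C and quenched with ACN at 0, 15, 30, 60 and 120 min. Analysed by LC/MS, with percent remaining from peak area ratio to internal standard against 0 min. Half-life from a single-phase exponential fit.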

[38] = Intrinsic clearance in mouse liver microsomes assessed per kg protein at 1 uM measured up to 45 mins in presence of NADPH by LC-MS/MS analysis; assay type: ADME, Microsome; conditions: 0.75 h
[39] = Intrinsic clearance in monkey hepatocytes […] at 2 uM measured after 15 to 120 mins by LC-MS analysis; assay type: ADME, cell-based, Macaca mulatta, Hepatocyte; conditions: rhesus monkey, time 15-120 min

CNC(=O)c1cn(C[C@H](F)CCc2ccc(NC(=O)Cc3cc(-c4cccc(OC(F)(F)F)c4)ccn3)nn2)nn1.Cl
t1/2 [1]: 2.7 h
Cmax [2]: 580 nM
F [3]: 19%
t1/2 [4]: 2.5 h
Vdss [5]: 1 L/kg
F [6]: 8%
AUClast [7]: 2.5 µM·h
Cmax [8]: 350 nM
Vdss [9]: 0.5 L/kg
AUClast [10]: 1.2 µM·h

CNC(=O)c1cn(C[C@H](F)CCc2ccc(NC(=O)Cc3cc(OC4CC(F)(F)C4)cc(C)n3)nn2)nn1.Cl.Cl
t1/2 [1]: 5.3 h
Cmax [11]: 6500 nM
Cp(f) [12]: 316 nM
Cmax [2]: 31000 nM
clearance [13]: 0.59 mL/min/kg
Cmax [14]: 32000 nM
bioavailability [15]: 72%
half-life ([4]; Beagle): 5.3 h
Vdss [5]: 0.1 L/kg
AUClast [16]: 208 µM·h
Cp(f) [17]: 316 nM
Cp(f) [18]: 29 nM
Vd [19]: 0.27 L/kg
F [6]: > 100%
AUClast [7]: 250 µM·h
AUC(0-t) [20]: 8.7 µM·h
F [21]: 70%
half-life [22]: 0.9 h
Cp(f) [23]: 6 nM
half-life [24]: 1 h
Cmax [25]: 19000 nM
Cp(f) [26]: 198 nM
clearance [27]: 8 mL/min/kg
AUClast [28]: 67 µM·h
Vd ([9]; Beagle, read-out: Vdss): 0.18 L/kg
Vd [29]: 0.31 L/kg
F [30]: 89%

CNC(=O)c1cn(CCCCc2ccc(NC(=O)Cc3cc(OCC(F)(F)F)ccn3)nn2)nn1
CLH [31]: 0.4 mL/min

O=C(Cc1ccccn1)Nc1ccc(CCCCn2cc(C(=O)NCc3cccc(OC(F)(F)F)c3)nn2)nn1
CLH [31]: 283 mL/min

CNC(=O)c1cn(C[C@H](F)CCc2ccc(NC(=O)Cc3cc(C(F)(F)F)ccn3)nn2)nn1
CLH [32]: 0.2 mL/min

CNC(=O)c1cn(C[C@H](F)CCc2ccc(NC(=O)Cc3cc(OC4CC(F)(F)C4)cc(C)n3)nn2)nn1 [IPN-60090]
CLint [33]: 21 mL/min/kg
permeability [34]: 5.2 10^-6 cm/s
CLint [35]: 16 mL/min/kg
permeability [36]: 25 10^-6 cm/s
CLint [37]: 7 mL/min/kg
CLint [38]: 55 mL/min/kg
CLint [39]: 12 mL/min/kg
CLH [32]: <= 0.7 ml/min

CNC(=O)c1cn(C[C@H](F)CCc2ccc(NC(=O)Cc3cc(OC4CC(F)(F)C4)ccn3)nn2)nn1.Cl
t1/2 [1]: 1.2 h
Cmax [2]: 2700 nM
Cmax [14]: 5800 nM
t1/2 [4]: 2.3 h
Vdss [5]: 0.2 L/kg
AUClast [16]: 16 µM·h
F [6]: 34%
AUClast [7]: 10 µM·h
F [21]: 48%
Vdss [9]: 0.5 L/kg
